Assay [1] deals with Human immunodeficiency virus 1. Briefly: Antiviral activity against Laboratory adapted HIV-1 89.6 infected in human PBMC cells assessed as reduction in viral transmission to TZM-bl cells pretreated for 1 hr before viral transmission and further incubated for 48 hrs by luciferase based assay. It is filed as functional, cell-based. The conditions noted are these: Human immunodeficiency virus 1, 89.6, PBMC.

Assay [2] has as its system Human immunodeficiency virus 1. Briefly: Antiviral activity against pseudovirus HIV-1 HXB-2 harboring wild type Env infected in human U87.CD4.CXCR4 cells assessed as reduction in viral infection pretreated for 30 mins before viral infection and measured after 3 days by luciferase based assay. It is filed as functional, cell-based. The conditions noted are these: Human immunodeficiency virus 1, M:B_HXB2R.

The subject of assay [3] is Human immunodeficiency virus 1. Briefly: Antiviral activity against clinical isolate HIV-1 RU570 infected in human PBMC cells assessed as reduction in viral transmission to TZM-bl cells pretreated for 1 hr before viral transmission and further incubated for 48 hrs by luciferase based assay. It is filed as functional, cell-based. The conditions noted are these: Human immunodeficiency virus 1, RU570, PBMC.

Assay [4] concerns Human immunodeficiency virus 1. Briefly: Antiviral activity against pseudovirus HIV-1 HXB-2 harboring Env F468L mutant infected in human U87.CD4.CXCR4 cells assessed as reduction in viral infection pretreated for 30 mins before viral infection and measured after 3 days by luciferase based assay. It is filed as functional, cell-based, M:B_HXB2R. An outline of the steps: (§1)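 Pseudoviruses made in HEK293T by co-transfecting an Env-deleted backbone (pSG3Δenv or pNL4-3.Luc.R-.E-) with an HXB-2 Env plasmid carrying single or double substitutions; Env sequences confirmed by sequencing. Virus pretreated 30 min with graded compound, added to U87-CD4-CXCR4 cells (1 × 10⁴/well, plated overnight), incubated 3 days. Cells lysed, luciferase measured, IC50 calculated.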

The test system of assay [5] is Human immunodeficiency virus 1. Briefly: Antiviral activity against clinical isolate HIV-1 BCF01 infected in human PBMC cells assessed as reduction in viral transmission to TZM-bl cells pretreated for 1 hr before viral transmission and further incubated for 48 hrs by luciferase based assay. The assay is classed as functional, cell-based. The note with it: Human immunodeficiency virus 1, BCF01, PBMC. An outline of the steps: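 PBMC from healthy HIV-negative donors infected with replication-competent virus in the presence of 30 μg/ml DEAE-dextran. On day 4 post-infection, cells washed free of virus and counted. 2 × 10⁴ infected PBMC/well pretreated with escalating compound for 1 h at 37 °C, then co-cultured 48 h with TZM-bl targets (10⁴/well, plated 24 h before). TZM-bl lysed, luciferase read, IC50 calculated.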

The test system of assay [6] is Human immunodeficiency virus 1. Briefly: Antiviral activity against pseudovirus HIV-1 HXB-2 harboring Env M434I mutant infected in human U87.CD4.CXCR4 cells assessed as reduction in viral infection pretreated for 30 mins before viral infection and measured after 3 days by luciferase based assay. The assay is classed as functional, cell-based, M:B_HXB2R. An outline of the steps:
as §1

Assay [7] deals with Human immunodeficiency virus 1. Briefly: Antiviral activity against clinical isolate HIV-1 93RW034 infected in human PBMC cells assessed as reduction in viral transmission to TZM-bl cells pretreated for 1 hr before viral transmission and further incubated for 48 hrs by luciferase based assay. The assay is classed as functional, organism-based. The note with it: Human immunodeficiency virus 1, 93RW034, PBMC.

The test system of assay [8] is Human immunodeficiency virus 1. Briefly: Antiviral activity against pseudovirus HIV-1 HXB-2 harboring Env M475I mutant infected in human U87.CD4.CXCR4 cells assessed as reduction in viral infection pretreated for 30 mins before viral infection and measured after 3 days by luciferase based assay. It is filed as functional, cell-based, M:B_HXB2R. An outline of the steps: as §1

In assay [9] the test system is Human immunodeficiency virus 1. Briefly: Antiviral activity against pseudovirus HIV-1 HXB-2 harboring Env M426L mutant infected in human U87.CD4.CXCR4 cells assessed as reduction in viral infection pretreated for 30 mins before viral infection and measured after 3 days by luciferase based assay. The assay is classed as functional, cell-based, M:B_HXB2R. Put shortly: as §1

By IC50 is commonly meant the concentration at which inhibition is half-maximal. In the case of `COc1cnc(-n2cnc(C)n2)c2[nH]cc(C(=O)C(=O)N3CCN(C(=O)c4ccccc4)CC3)c12`, the IC50 in assay [1] was 100 nM; in assay [2], 8 nM; in assay [3] it was 100 nM; in assay [4], 8 nM; in [5], over 6 µM; in assay [6], 8 nM. For the same compound, the IC50 in assay [7] was 100 nM; in assay [8], 50 nM; in assay [9] it was 230 nM.
